Compound activity deposited in PubChem BioAssay by several laboratories.
The sample as a whole holds a higher share of hits than the screen did.
XBP1 UPR activ = activators of adaptive arm of unfolded protein response (XBP1) | CHO-XBP1 luciferase reporter, IRE1-XBP1 UPR activation, luminescence; percent of tunicamycin response, DMSO as zero | activation, % at 20 µM | 330,000 compounds, 0.33% hits;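 active = versus positive control, 20 µM dose yields 30% or more activation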;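 note: 100% = tunicamycin at 10 µg/mL and 0% = DMSO only wells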
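Assay system: CHO-XBP1 luciferase reporter cells; Schedule: 6 h treatment, 37 °C; Detection: glow luminescence from Steady-Glo reagent; Benchmarks: high control tunicamycin 10 µg/mL final, low control DMSO vehicle only.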
Beta2AR agonist = activates human beta-2 adrenergic receptor causing internalization. AID 504454. P07550. Am2.2-beta2AR cells, FAP receptor internalization, flow cytometry. 340,000 compounds, 0.43% hits. response, % (no concentration beside the values);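 active = response above a set limit, near 3 SD of response in nonfluorescent compounds, cut at about 42% in these data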
Target sequence (P07550 whole entry, looked up): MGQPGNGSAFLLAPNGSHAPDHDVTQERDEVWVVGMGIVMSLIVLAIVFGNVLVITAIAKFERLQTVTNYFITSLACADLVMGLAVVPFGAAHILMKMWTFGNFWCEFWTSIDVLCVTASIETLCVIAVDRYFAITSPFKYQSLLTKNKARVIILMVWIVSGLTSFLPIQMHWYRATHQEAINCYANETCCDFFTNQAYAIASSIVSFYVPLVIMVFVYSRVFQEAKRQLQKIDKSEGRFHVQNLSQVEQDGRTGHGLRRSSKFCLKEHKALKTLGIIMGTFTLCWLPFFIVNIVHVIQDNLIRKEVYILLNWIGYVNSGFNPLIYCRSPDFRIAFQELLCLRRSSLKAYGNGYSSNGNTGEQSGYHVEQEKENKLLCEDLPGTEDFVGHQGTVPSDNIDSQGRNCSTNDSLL
CHOP inh = CHOP inhibition in unfolded protein response; 220,000 compounds, 3.8% hits; inhibition, % at 10 µM; CHO-K1 CHOP-promoter luciferase, tunicamycin-induced, 15-18 h;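 active = compounds that reduced the stress-induced luciferase reporter signal by more than about 70% of percent inhibition, limit read from the data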;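 note: 0% = tunicamycin plus vehicle and 100% = wells without tunicamycin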
UPR CHOP act = apoptotic UPR (CHOP) activation. 330,000 compounds, 0.34% hits. CHO-CHOP luciferase reporter, luminescence; percent of tunicamycin response over DMSO baseline. activation, % at 10 µM. AID 449763;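 active = at 10 µM dose, activation of 40% or more, normalized to positive control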;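 note: 100% = tunicamycin at 10 µg/mL and 0% = DMSO alone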
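Test system: CHO CHOP reporter cells. Input: 500 CHO-CHOP cells per well. Medium: F12 with 10% FBS. Technique: luciferase luminescence. Measure: percent activation relative to tunicamycin control. Dosing: 10 µM compound, 0.5% DMSO. Timing: 16-18 h cell attachment, then 6 h compound exposure, 37 °C.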
VLA-4 inh = inhibition in a human VLA-4 binding assay; VLA-4 expressing cells, ligand binding flow cytometry; inhibition, % (about 7 µM as worked out from the volumes in the protocol); 330,000 compounds, 0.2% hits; in the data active = inhibition above about 50%
CHOP inh conf = confirmation of CHOP induction inhibitors; shares compounds with CHOP inh; CHO-CHOP promoter luciferase reporter, tunicamycin-induced, luminescence; inhibition, % at 10 µM; 2,100 compounds, 45% hits; AID 504437;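 active = mean of three repeat readings of reporter signal inhibition above a set limit, cut at about 70% in these data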;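 note: 0% = tunicamycin plus vehicle and 100% = wells lacking tunicamycin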
CHOP UPR conf = apoptotic UPR (CHOP) activation, confirmed | shares compounds with UPR CHOP act | CHO-CHOP cells, CHOP-luciferase reporter luminescence; percent of tunicamycin response, DMSO as zero | activation, % at 10 µM | 1,000 compounds, 64% hits | AID 463112; in the data active = activation above about 33%;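 note: 0% = DMSO wells and 100% = tunicamycin 10 µg/mL wells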
UPR XBP1 confirm = confirmation of adaptive unfolded protein response (XBP1) activators | shares compounds with XBP1 UPR activ | CHO-XBP1 IRE1-XBP1 luciferase reporter, luminescence | activation, % at 20 µM | 1,000 compounds, 63% hits | AID 485299;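 active = reporter signal at least 30% of the positive control's activation in two or more of four replicate wells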;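 note: plate controls were DMSO negative control for no effect and tunicamycin 10 µg/mL positive control for full effect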
The depositor's hits bear a star; i = inactive; nt = no result shown.

SMILES	XBP1 UPR activ	Beta2AR agonist	CHOP inh	UPR CHOP act	VLA-4 inh	CHOP inh conf	UPR XBP1 confirm	others
CCC(C)NC(=S)NNC(=O)c1ccc(C(C)(C)C)cc1 (stereo not drawn)	3	-1	23	-1	-2	nt	nt
O=C(Nc1cccc(C(F)(F)F)c1)c1csc(-c2ccncc2)n1	-4	-3	21	-1	2	nt	nt
CSc1cc(-c2ccc(Cl)cc2)n(Cc2ccccc2)c(=O)c1C#N	32*	18	101*	44*	0	29	25	CHOP UPR conf=20
O=C1NN(c2ccccc2)C(=O)/C1=C/c1ccc(Sc2ccc(Cl)cc2)o1	3	23	98*	61*	3	78*	nt	CHOP UPR conf=43*
COc1cc(N(C(=O)Cc2cccs2)C(C(=O)NC2CCCCC2)c2ccc(C)cc2)ccc1-n1cnnn1 (stereo not drawn)	35*	-19	105*	-1	26	92*	37*
O=C(Nc1ccccc1Br)c1ccc(N2CCCC2=O)cc1	3	1	nt	8	-2	nt	nt
O=C(CN1C(=O)NC2(CCCCCC2)C1=O)c1ccc(Cl)s1	2	-2	nt	2	9	nt	nt
CC(Sc1ccc([N+](=O)[O-])cn1)C(=O)Nc1nccs1 (stereo not drawn)	2	-21	nt	3	-6	nt	nt
COc1ccc(CCN(C)C(=O)c2ccc(C)c(S(=O)(=O)N3CCCCC3)c2)cc1OC	0	-1	nt	0	-12	nt	nt
N#C/C(=C/c1ccc(N2CCCCCC2)o1)c1ccc(Cl)cc1	-1	-918	103*	92*	i	31	nt	CHOP UPR conf=17
O=C(Nc1ccc(C(F)(F)F)cc1)c1cc(-c2cccnc2)nc2ccc(Br)cc12	91*	9	102*	124*	11	93*	90*	CHOP UPR conf=81*
COc1ccc(-c2ccc(C#N)c(SCC(=O)Nc3sc4c(c3C#N)CCC4)n2)cc1OC	41*	4	102*	28	-2	16	56*
C=CC[n+]1c(C)csc1Nc1cccc(Br)c1	1	-3	20	3	-13	nt	nt
CC(C)c1ccc(-c2cc(C(=O)N3N=C(C(F)F)CC3(O)C(F)F)c3ccccc3n2)cc1 (stereo not drawn)	39*	3	99*	4	-4	105*	13
CCOc1ccc(NC(=O)c2ccccc2NC(=O)c2cccnc2)cc1	-4	4	nt	-2	5	nt	nt
C=CCn1c(SCc2cccc(OC)c2)nnc1-c1ccncc1	1	0	nt	1	0	nt	nt
CCN1CCN(CC(=O)N2N=C(c3cccs3)CC2c2ccc(OC)c(OC)c2)C(=O)C1=O (stereo not drawn)	1	-3	-10	-1	4	nt	nt
O=C(Cc1coc2cc(O)ccc12)NNC(=O)c1cccs1	6	-4	nt	-1	13	nt	nt
CCOc1ccc2nc(NC3=NC(c4ccc(OC)cc4)CC(=O)N3)nc(C)c2c1 (stereo not drawn)	133*	-9	106*	30	-15	-33	167*
CCOc1cccc(C(=O)Nc2cccc(-c3nnc(-c4ccc(C)cc4)o3)c2)c1	162*	-3	105*	136*	-55	103*	160*	CHOP UPR conf=54*
O=C(Nc1ccc(-c2nc3ncccc3o2)cc1)c1ccc(Br)o1	62*	40	103*	5	-12	-18	4
COc1ccc(-c2nc(-c3ccc(NC(=O)c4ccc(Br)o4)cc3)no2)cc1OC	35*	-6	103*	30	8	110*	16
COc1cccc(C(=O)Nc2ccc(NC(C)=O)cc2)c1	-2	-6	-21	1	2	nt	nt
COC(=O)c1ccc(CN2CCCC(CCC(=O)NCc3ccc(C)o3)C2)cc1 (stereo not drawn)	-2	0	-4	0	4	nt	nt
CC(C)CCN(C(=O)c1ccncc1)c1c(N)n(Cc2ccccc2)c(=O)[nH]c1=O	0	4	nt	1	-5	nt	nt
SMILES	XBP1 UPR activ	Beta2AR agonist	CHOP inh	UPR CHOP act	VLA-4 inh	CHOP inh conf	UPR XBP1 confirm	others
Cc1ccc(Sc2ccc(/C=C3/C(=O)NN(c4ccccc4)C3=O)o2)cc1	4	0	98*	44*	11	36	nt	CHOP UPR conf=40*
Cc1ccc(Cn2ncc(Cl)c(Cl)c2=O)cc1	2	20	107*	42*	-12	-26	nt	CHOP UPR conf=21
O=C(Cc1ccc(F)cc1)Nc1nccs1	-1	-19	nt	2	-1	nt	nt
Cc1nn(-c2ccccc2)c(Cl)c1C(=O)OCC(=O)N(C)c1c(N)n(Cc2ccccc2)c(=O)[nH]c1=O	0	-4	nt	-2	1	nt	nt
COc1ccc(C(=O)CCC(=O)N2CCN(c3cc(C)ccc3C)CC2)cc1	-2	2	nt	-1	-7	nt	nt
Cc1ccc(-c2cc(NC(=O)CCl)n(-c3ccccc3)n2)cc1	-1	5	nt	82*	6	-150	nt	CHOP UPR conf=99*
O=C(Nc1ccccc1)c1oc2ccccc2c1NC(=O)C1CC1	4	-13	nt	0	12	nt	nt
CCOC(=O)c1nnc(-c2ccccc2)nc1Oc1ccc(Cl)cc1	72*	22	106*	31	10	-4	85*
CC1CCc2cc(F)ccc2N1C(=O)CSc1nnc2c(n1)[nH]c1ccc(F)cc12 (stereo not drawn)	67*	-7	101*	2	-2	110*	51*
CC(=O)c1cccc(NS(=O)(=O)c2ccc(N/C=C\C(=O)c3ccc(C)cc3)cc2)c1	0	9	56	6	8	nt	nt
CCN1CCN(Cc2ccc(NC(=O)c3ccc(C)c(NC(=O)c4c[nH]c5cc(C(F)(F)F)ccc5c4=O)c3)cc2C(F)(F)F)CC1	-2	41	104*	68*	nt	114*	nt	CHOP UPR conf=-5
O=C(Nc1ccc(Cl)c([N+](=O)[O-])c1)c1ccc(NCCCN2CCOCC2)c([N+](=O)[O-])c1	42*	13	97*	0	5	-5	6
NCCOc1ccc(C23CC4CC(CC(C4)C2)C3)cc1	97*	15	105*	14	32	-9	93*
CN=C1SC(CC(=O)Nc2ccc(F)cc2F)C(=O)N1/N=C/c1ccc(OC(F)F)c(OC)c1 (stereo not drawn)	201*	18	98*	30	0	116*	5
CC(C)C[C@@H](CN)NC(=O)c1nc[nH]c1C(=O)N[C@@H](CC(C)C)C(=O)CNC[C@H](C)NC(=O)c1nc[nH]c1C(=O)N[C@@H](C)C(=O)O	nt	-11	nt	nt	nt	nt	nt
COc1cccc(C(=O)C(C#N)=C(SC)SC)c1	-4	21	102*	119*	31	118*	nt	CHOP UPR conf=3
Cc1ccc(CN(C(=O)c2ccc(Cl)c([N+](=O)[O-])c2)C2CCS(=O)(=O)C2)o1 (stereo not drawn)	-3	11	nt	-1	2	nt	nt
